# Screens: PubChem, The Scripps Research Institute Molecular Screening Center
# Rows were chosen to be rich in hits. Some 1.6% of all compounds tested hit in one or more screens of this group.
# FID counter: counter-screen for HCV NS3 helicase inhibitors: DNA intercalator displacement; DNA fluorescent intercalator displacement, fluorescence; 290,000 compounds, 0.17% hits; AID 1845; inhibition, % at 7.9 µM; in the data active = inhibition above about 37%;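 also: 0% = vehicle and 100% = reference compound; higher means more ethidium bromide displaced from hairpin DNA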
# IMP-1 inh: blocks Pseudomonas aeruginosa IMP-1 metallo-beta-lactamase. purified IMP-1, nitrocefin hydrolysis, epi-absorbance fluorescence. inhibition, % at 5.6 µM. 290,000 compounds, 0.45% hits. AID 1556;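 active = inhibition above the mean plus 3 SD of all compounds in the same screening run, cut at about 4.5% in these data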;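 also: 0% = IMP-1 with DMSO and 100% = DMSO wells lacking enzyme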
#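 System: Purified recombinant IMP-1 metallo-beta-lactamase enzyme | Measured by: Fluorescence quenching readout, ex 480/em 530 nm | Replication: Singlicate | Incubation: 15 min preincubation plus 25 min reaction at 25 °C | Evaluation: Percent inhibition from optical density relative to buffer-blank wells | Benchmarks: DMSO with and without IMP-1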
# core dimer inh: HCV core protein dimerization inhibition; inhibition, % at 5 µM; 300,000 compounds, 0.33% hits; AID 1899; TR-FRET GST/Flag-core106 dimerization, 1536-well;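 active = inhibition above the mean of all tested compounds plus 3 SD, set per screening campaign, cut at about 45% in these data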
#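 assay system = GST-tagged and Flag-tagged HCV core protein residues 1-106 | controls = unlabelled core106 and no-GST-core106 wells | incubation = compound-protein-antibody incubation 4 h at 22.5 °C | probe or stimulus = Eu donor and XL665 acceptor anti-tag antibodies | read-out = % inhibition based on acceptor/donor emission ratio | signal = TR-FRET 671 and 617 nm emission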
# VIM-2 inh: blocks Pseudomonas aeruginosa VIM-2 metallo-beta-lactamase. 290,000 compounds, 0.89% hits. purified VIM-2, nitrocefin hydrolysis, epi-absorbance fluorescence. AID 1527. inhibition, % at 5.6 µM;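 active = inhibition above the mean of all tested compounds plus 3 SD, cutoff set per screening run, cut at about 7.5% in these data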;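 also: red hydrolysis product quenches plate fluorescence so inhibitors raise well fluorescence; 0% = enzyme with DMSO and 100% = DMSO without enzyme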
# * hit, by the source's call; . = no result given.
SMILES,FID counter,IMP-1 inh,core dimer inh,VIM-2 inh
CCCSc1nc(C)c(-c2csc(C(C#N)=C3CCCC3)n2)cc1C#N,-7,0,61*,-1
NC(=O)c1c(NC(=O)CN2CCN(S(=O)(=O)c3ccccc3)CC2)sc2c1CCC2,.,.,48*,.
CSc1nnc2c3cc(F)ccc3n(Cc3ccccc3)c2n1,.,.,1,.
CSCCC(NC(=O)c1ccc(Cl)cc1Cl)C(=O)OCC(N)=O (configuration not stated),-8,-3,3,-1
Cc1ccc2cc(CN(CCCN(C)C)C(=O)NCc3ccccc3)c(=O)[nH]c2c1C,19,-1,-5,7.8*
COc1cc(CNCCc2ccc(S(N)(=O)=O)cc2)ccc1OCc1ccc(Cl)cc1,20,-2,-7,-3
Cc1cc(C)n2nc(CC#N)c(C#N)c2n1,-12,-2,-21,-1
CN(Cc1ccccc1)c1ccc2nnc(-c3ccccc3)n2n1,-27,-1,1,2
CCOc1ccc(C2C(C#N)=C(N)SC(N)=C2C#N)c(OCC)c1,-1,-1,38,-2
COc1cc(C(=O)OC2CCN(C)CC2)cc(OC)c1OC,8,-2,4,1
COc1ccc(-n2nc([N+](=O)[O-])c(=NC3CCN(Cc4ccccc4)CC3)n2O)cc1,11,9.4*,-5,-2
CCCc1ncc(C(O)c2cccc(OC)c2OC)n1C (configuration not stated),1,0,0,-2
CC(=O)NNC(=O)CN1C(=O)/C(=C/c2ccccc2)SC1=S,-3,9.6*,-2,5
Cc1cc(C)c(NC(=O)C2CCCN2CCOC(=O)c2cccc([N+](=O)[O-])c2)c(C)c1 (configuration not stated),-16,0,0,-1
CN(C)/C=C1\SC(=S)N(N2C(=O)C3C4C=CC(C4)C3C2=O)C1=O (configuration not stated),0,-3,2,12*
CCN(CC)CCCNc1nc(-c2ccccc2)nc2ccccc12,57*,-2,-3,-1
CCN1CCN(C(=S)Nc2ccc3nc(N4CCN(CC)CC4)cc(C)c3c2)CC1,46*,-1,1,3
CSc1nc(NCCOCCO)c2sc3nc(-c4ccco4)c4c(c3c2n1)CCC4,-28,0,87*,1
O=C(CCCc1ccccc1)Nc1ccnn1C1CCN(Cc2ccccc2)CC1,20,-5,-13,-3
COc1ccc(-c2nn(-c3ccccc3)cc2C(=O)N/N=C/c2ccc([N+](=O)[O-])o2)cc1,-8,-2,27,-2
COc1ccc(OC)c(/C=C2\N=C(c3ccccc3)OC2=O)c1,-33,0,-1,10*
COc1ccccc1N1CCN(C(=O)C(C)CS(=O)(=O)c2ccc3c(c2)NC(=O)CS3)CC1 (configuration not stated),-58,11*,-283,-3
COc1ccc(-c2ccc(SCC(=O)N3CCOCC3)nn2)cc1,-9,-1,-3,-2
O=C(Nc1cccc(F)c1)C1CC(=O)N(c2ccc(Br)cc2)C1 (configuration not stated),-2,-3,-5,-4
Cc1c(C)c2ccc(OCC(=O)N3CCN(c4ccccc4)CC3)cc2oc1=O,-42,-2,6,3
SMILES,FID counter,IMP-1 inh,core dimer inh,VIM-2 inh
O=C(Nc1cc(C(F)(F)F)ccc1N1CCOCC1)C1Cc2ccccc2CN1C(=O)c1ccco1 (configuration not stated),-50,5.6*,7,0
CC(=O)c1cc(N2CCOCC2)ccc1[N+](=O)[O-],0,-1,.,-2
Cn1c(=O)cc(SCC(=O)NCCCN2CCOCC2)c2ccccc21,3,-4,-3,-1
COc1ccc(OC)c2c(C)c(C)[nH]c12,-5,0,-12,8.2*
CCn1c(=O)c(C(C)=O)nc2ccccc21,-1,5.9*,-5,0
CC(C)CCSc1nc(N)c(C#N)cc1C#N,-2,-2,64*,-5
Cc1ccc(Cn2nnc3c(=O)n(CC(=O)NCc4ccccc4)cnc32)cc1,-8,-2,7,-1
